≈ marks a conversion by molar mass, not a printed value.
What was measured:
Assay type in all cases: functional
Staphylococcus aureus [1] = assay: Antibacterial activity against fusidic acid-resistant Staphylococcus aureus harboring R76C in domain 1 and H457Y mutation in domain 3 of EF-G encoded by fusA gene after 16 to 20 hrs by CLSI agar dilution method
Summary of the method: (§1)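 Clinical isolates collected at a Taiwanese teaching hospital, 2002–2007. Inoculum was made by direct colony suspension to 0.5 McFarland. 10^4 CFU/spot was applied by Steers replicator onto Mueller-Hinton agar containing fusidic acid at 0.03 to 128 μg/ml. Plates were incubated at 33 to 35°C for 16–20 h. S. aureus ATCC 29213 served as control. Resistance breakpoint was 2 μg/ml.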

Staphylococcus aureus [2] = assay: Antibacterial activity against fusidic acid-resistant Staphylococcus aureus harboring H457Q mutation in domain 3 of EF-G encoded by fusA gene after 16 to 20 hrs by CLSI agar dilution method; summary of the method: as §1
Staphylococcus aureus [3] = assay: Antibacterial activity against fusidic acid-resistant Staphylococcus aureus harboring E444K mutation in domain 3 of EF-G encoded by fusA gene after 16 to 20 hrs by CLSI agar dilution method; summary of the method: as §1
Staphylococcus aureus [4] = assay: Antibacterial activity against fusidic acid-resistant Staphylococcus aureus harboring H457Y mutation in domain 3 of EF-G encoded by fusA gene after 16 to 20 hrs by CLSI agar dilution method; summary of the method: as §1
Staphylococcus aureus [5] = assay: Antibacterial activity against fusidic acid-resistant Staphylococcus aureus harboring E444V and L461F mutations in domain 3 of EF-G encoded by fusA gene after 16 to 20 hrs by CLSI agar dilution method; summary of the method: as §1
Staphylococcus aureus [6] = assay: Antibacterial activity against fusidic acid-resistant Staphylococcus aureus harboring A67T in domain 1 and H457Y mutation in domain 3 of EF-G encoded by fusA gene after 16 to 20 hrs by CLSI agar dilution method; summary of the method: as §1
Staphylococcus aureus [7] = assay: Antibacterial activity against methicillin-susceptible Staphylococcus aureus harboring P478S mutation in domain 3 of EF-G encoded by fusA gene after 16 to 20 hrs by CLSI agar dilution method; summary of the method: as §1
Staphylococcus aureus [8] = assay: Antibacterial activity against Staphylococcus aureus harboring G451V mutation in domain 3 of EF-G encoded by fusA gene after 16 to 20 hrs by CLSI agar dilution method; summary of the method: as §1
Staphylococcus aureus [9] = assay: Antibacterial activity against fusidic acid-resistant, methicillin-susceptible Staphylococcus aureus after 16 to 20 hrs by CLSI agar dilution method
Summary of the method: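 Clinical isolates from a Taiwan teaching hospital, 2002–2007. CLSI agar dilution: colonies suspended directly to 0.5 McFarland, and 10^4 CFU/spot applied by Steers replicator to Mueller-Hinton agar containing fusidic acid at 0.03 to 128 μg/ml. Plates incubated 16 to 20 h at 33 to 35°C. S. aureus ATCC 29213 used as control; resistance breakpoint 2 μg/ml.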

Staphylococcus aureus [10] = assay: Antibacterial activity against fusidic acid-resistant Staphylococcus aureus harboring H457Q and L461K mutations in domain 3 of EF-G encoded by fusA gene after 16 to 20 hrs by CLSI agar dilution method; summary of the method: as §1
Staphylococcus aureus [11] = assay: Antibacterial activity against fusidic acid-resistant Staphylococcus aureus harboring A71V in domain 1 and P404L mutation in domain 3 of EF-G encoded by fusA gene after 16 to 20 hrs by CLSI agar dilution method; summary of the method: as §1
Staphylococcus aureus [12] = assay: Antibacterial activity against fusidic acid-resistant methicillin-susceptible Staphylococcus aureus harboring P404L mutation in domain 3 of EF-G encoded by fusA gene after 16 to 20 hrs by CLSI agar dilution method; summary of the method: as §1
Staphylococcus aureus [13] = assay: Antibacterial activity against Staphylococcus aureus harboring […] and C473S mutations in domain 3 of EF-G encoded by fusA gene after 16 to 20 hrs by CLSI agar dilution method; summary of the method: as §1
Staphylococcus aureus [14] = assay: Antibacterial activity against fusidic acid-resistant, methicillin-resistant Staphylococcus aureus after 16 to 20 hrs by CLSI agar dilution method; summary of the method: as §1
Staphylococcus aureus [15] = assay: Antibacterial activity against Staphylococcus aureus harboring P406L mutation in domain 3 of EF-G encoded by fusA gene after 16 to 20 hrs by CLSI agar dilution method; summary of the method: as §1
Staphylococcus aureus [16] = assay: Antibacterial activity against fusidic acid-resistant Staphylococcus aureus harboring H457Q and L461F mutations in domain 3 of EF-G encoded by fusA gene after 16 to 20 hrs by CLSI agar dilution method; summary of the method: as §1
Staphylococcus aureus [17] = assay: Antibacterial activity against fusidic acid-resistant Staphylococcus aureus harboring M16I in domain 1 and H457Y mutation in domain 3 of EF-G encoded by fusA gene after 16 to 20 hrs by CLSI agar dilution method; summary of the method: as §1
Staphylococcus aureus [18] = assay: Antibacterial activity against methicillin-susceptible Staphylococcus aureus harboring M651I mutation in domain 5 of EF-G encoded by fusA gene after 16 to 20 hrs by CLSI agar dilution method
Summary of the method: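 Agar dilution per CLSI on Mueller-Hinton agar, fusidic acid 0.03 to 128 μg/ml. Inoculum from direct colony suspension adjusted to 0.5 McFarland, 104 CFU/spot applied by Steers replicator. Plates incubated 33 to 35°C for 16 to 20 h. S. aureus ATCC 29213 as control strain; resistance breakpoint 2 μg/ml.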

Staphylococcus aureus [19] = assay: Antibacterial activity against fusidic acid-resistant Staphylococcus aureus harboring L461K mutation in domain 3 of EF-G encoded by fusA gene after 16 to 20 hrs by CLSI agar dilution method; summary of the method: as §1
Staphylococcus aureus [20] = assay: Antibacterial activity against Staphylococcus aureus harboring M453I mutation in domain 3 of EF-G encoded by fusA gene after 16 to 20 hrs by CLSI agar dilution method; summary of the method: as §1
Staphylococcus aureus [21] = assay: Antibacterial activity against fusidic acid-resistant Staphylococcus aureus harboring A70V in domain 1 and H457Y mutation in domain 3 of EF-G encoded by fusA gene after 16 to 20 hrs by CLSI agar dilution method; summary of the method: as §1
Staphylococcus aureus [22] = assay: Antibacterial activity against fusidic acid-resistant Staphylococcus aureus harboring A376V in domain 2 and L456F mutation in domain 3 of EF-G encoded by fusA gene after 16 to 20 hrs by CLSI agar dilution method; summary of the method: as §1
Staphylococcus aureus [23] = assay: Antibacterial activity against Staphylococcus aureus harboring L461S mutation in domain 3 of EF-G encoded by fusA gene after 16 to 20 hrs by CLSI agar dilution method; summary of the method: as §1
Staphylococcus aureus [24] = assay: Antibacterial activity against fusidic acid-resistant methicillin-resistant Staphylococcus aureus harboring P404L mutation in domain 3 of EF-G encoded by fusA gene after 16 to 20 hrs by CLSI agar dilution method; summary of the method: as §1

Compound: CC(=O)O[C@H]1C[C@@]2(C)[C@@H](C[C@@H](O)[C@H]3[C@@]4(C)CC[C@@H](O)[C@@H](C)[C@@H]4CC[C@@]32C)/C1=C(\CCC=C(C)C)C(=O)O [FUSIDIC ACID]
- MIC (Staphylococcus aureus [1]): > 128 µg/mL
- MIC (Staphylococcus aureus [2]): 8 µg/mL (≈ 15.5 µM)
- MIC (Staphylococcus aureus [3]): 16 µg/mL (≈ 31 µM)
- MIC (Staphylococcus aureus [4]): 128 µg/mL (≈ 248 µM)
- MIC (Staphylococcus aureus [5]): 32 µg/mL (≈ 61.9 µM)
- MIC (Staphylococcus aureus [6]): 128 µg/mL (≈ 248 µM)
- MIC (Staphylococcus aureus [7]): 8 µg/mL (≈ 15.5 µM)
- MIC (Staphylococcus aureus [8]): 8 µg/mL (≈ 15.5 µM)
- MIC50 (Staphylococcus aureus [9]): 8 µg/mL (≈ 15.5 µM)
- MIC90 (Staphylococcus aureus [9]): 16 µg/mL (≈ 31 µM)
- MIC (Staphylococcus aureus [10]): > 128 µg/mL
- MIC (Staphylococcus aureus [11]): 8 µg/mL (≈ 15.5 µM)
- MIC (Staphylococcus aureus [12]): 16 µg/mL (≈ 31 µM)
- MIC (Staphylococcus aureus [13]): > 128 µg/mL
- MIC50 (Staphylococcus aureus [14]): 32 µg/mL (≈ 61.9 µM)
- MIC90 (Staphylococcus aureus [14]): > 128 µg/mL
- MIC (Staphylococcus aureus [15]): 16 µg/mL (≈ 31 µM)
- MIC (Staphylococcus aureus [16]): 128 µg/mL (≈ 248 µM)
- MIC (Staphylococcus aureus [17]): 16 µg/mL (≈ 31 µM)
- MIC (Staphylococcus aureus [18]): 2 µg/mL (≈ 3.87 µM)
- MIC (Staphylococcus aureus [19]): > 128 µg/mL
- MIC (Staphylococcus aureus [20]): 8 µg/mL (≈ 15.5 µM)
- MIC (Staphylococcus aureus [21]): > 128 µg/mL
- MIC (Staphylococcus aureus [22]): 32 µg/mL (≈ 61.9 µM)
- MIC (Staphylococcus aureus [23]): 4 µg/mL (≈ 7.74 µM)
- MIC (Staphylococcus aureus [24]): 8 µg/mL (≈ 15.5 µM)
